Reference: ChEMBL document CHEMBL1125298, “Hypocholesterolemic activity of synthetic and natural tocotrienols” (J Med Chem, 1992)
pIC50: −log10 of the molar value. Values after ≈ are worked out from the molar mass of the structure shown. Values joined by “and” are separate entries in the source; they are usually repeats but may differ in a detail not shown here. Equal values may be shown once.

Assays:
Rattus norvegicus [1] = species on record: Rattus norvegicus; experiment: Compound is evaluated for the inhibition of cholesterol biosynthesis in isolated rat hepatocytes at the concentration 125 (ug/mL); format: functional, Hepatocyte
Rattus norvegicus [2] = species on record: Rattus norvegicus; experiment: Compound is evaluated for the inhibition of cholesterol biosynthesis in isolated rat hepatocytes at the concentration 250 (ug/mL); format: functional, Hepatocyte
HepG2 [3] = experiment: Compound evaluated for Percent inhibition of cholesterol synthesis from HMG-CoA Reductase in HepG2 cell; format: functional, Homo sapiens
Rattus norvegicus [4] = species on record: Rattus norvegicus; experiment: Inhibitory concentration required to inhibit cholesterol synthesis in isolated rat Hepatocytes; format: functional, Hepatocyte
Rattus norvegicus [5] = species on record: Rattus norvegicus; experiment: Compound is evaluated for the inhibition of cholesterol biosynthesis in isolated rat hepatocytes at the concentration 500 (ug/mL); format: functional, Hepatocyte
Gallus gallus [6] = species on record: Gallus gallus; experiment: Compound is evaluated for the effect on lipid metabolism in 6-week-old male chickens at a concentration of 20 ppm in the diet and measured for total cholesterol; format: functional
Gallus gallus [7] = species on record: Gallus gallus; experiment: picomoles of mevalonic acid synthesized per minute per mg of microsomal protein; format: functional, organism-based
Gallus gallus [8] = species on record: Gallus gallus; experiment: Compound is evaluated for the effect on lipid metabolism in 6-week-old male chickens at a concentration of 20 ppm in the diet and measured for HDL cholesterol; format: functional
HepG2 [9] = experiment: Compound evaluated for Percent inhibition of cholesterol synthesis from [14C]acetate in HepG2 cell; format: functional, Homo sapiens
Gallus gallus [10] = species on record: Gallus gallus; experiment: Compound is evaluated for the effect on lipid metabolism in 6-week-old male chickens at a concentration of 20 ppm in the diet and measured for LDL cholesterol; format: functional
Procedure, shortened: (§1)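 Male chicks were raised 2 weeks on a corn-soybean control diet, then fed 4 weeks on control diet or the same diet with compound added. All birds were fasted 36 h and refed 48 h before sacrifice. Serum cholesterol is given as mg/100 mL.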

Rattus norvegicus [11] = species on record: Rattus norvegicus; experiment: Percent inhibition at 250 ug/mL of binary mixtures of compound and gamma-tocotrienol on cholesterol synthesis in rat hepatocytes; format: functional, Hepatocyte
Rattus norvegicus [12] = species on record: Rattus norvegicus; experiment: Compound is evaluated for the inhibition of cholesterol biosynthesis in isolated rat hepatocytes at the concentration 500 ug/mL; format: functional, Hepatocyte
Rattus norvegicus [13] = species on record: Rattus norvegicus; experiment: Percent inhibition at 250 ug/mL of binary mixtures of compound and delta-tocotrienol on cholesterol synthesis in rat hepatocytes; format: functional, Hepatocyte
HepG2 [14] = experiment: Compound evaluated for percent inhibition of cholesterol synthesis from [14C]acetate in HepG2 cell; format: functional, Homo sapiens; parameters: concentration or dose not given beside the values
Gallus gallus [15] = species on record: Gallus gallus; experiment: Compound is evaluated for the effect on lipid metabolism in 6-week-old male chickens at a concentration of 20 ppm in the diet and measured for HDL cholesterol (dose 45 p.p.m.); format: functional
Gallus gallus [16] = species on record: Gallus gallus; experiment: Compound is evaluated for the effect on lipid metabolism in 6-week-old male chickens at a concentration of 20 ppm in the diet and measured for LDL cholesterol (dose 30 p.p.m.); format: functional; procedure, shortened: as §1
Gallus gallus [17] = species on record: Gallus gallus; experiment: Compound is evaluated for the effect on lipid metabolism in 6-week-old male chickens at a concentration of 20 ppm in the diet and measured for total cholesterol (dose 30 p.p.m.); format: functional
Gallus gallus [18] = species on record: Gallus gallus; experiment: picomoles of mevalonic acid synthesized per minute per mg of microsomal protein(dose 30 p.p.m.); format: functional, organism-based
Gallus gallus [19] = species on record: Gallus gallus; experiment: Compound is evaluated for the effect on lipid metabolism in 6-week-old male chickens at a concentration of 20 ppm in the diet and measured for LDL cholesterol (dose 45 p.p.m.); format: functional; procedure, shortened: as §1
Rattus norvegicus [20] = species on record: Rattus norvegicus; experiment: Percent inhibition at 250 ug/mL of binary mixtures of compound and alpha-tocotrienol on cholesterol synthesis in rat hepatocytes; format: functional, Hepatocyte
Gallus gallus [21] = species on record: Gallus gallus; experiment: picomoles of mevalonic acid synthesized per minute per mg of microsomal protein(dose 45 p.p.m.); format: functional, organism-based
Gallus gallus [22] = species on record: Gallus gallus; experiment: Compound is evaluated for the effect on lipid metabolism in 6-week-old male chickens at a concentration of 20 ppm in the diet and measured for HDL cholesterol (dose 30 p.p.m.); format: functional
Gallus gallus [23] = species on record: Gallus gallus; experiment: Compound is evaluated for the effect on lipid metabolism in 6-week-old male chickens at a concentration of 20 ppm in the diet and measured for total cholesterol (dose 45 p.p.m.); format: functional
Gallus gallus [24] = species on record: Gallus gallus; experiment: Compound is evaluated for the effect on lipid metabolism in 6-week-old male chickens at a concentration of 20 ppm in the diet and measured for total cholesterol (dose 15 p.p.m.); format: functional
Gallus gallus [25] = species on record: Gallus gallus; experiment: Compound is evaluated for the effect on lipid metabolism in 6-week-old male chickens at a concentration of 20 ppm in the diet and measured for LDL cholesterol (dose 15 p.p.m.); format: functional; procedure, shortened: as §1
Gallus gallus [26] = species on record: Gallus gallus; experiment: picomoles of mevalonic acid synthesized per minute per mg of microsomal protein (dose 15 p.p.m.); format: functional, organism-based
Gallus gallus [27] = species on record: Gallus gallus; experiment: Compound is evaluated for the effect on lipid metabolism in 6-week-old male chickens at a concentration of 20 ppm in the diet and measured for HDL cholesterol (dose 15 p.p.m.); format: functional
Rattus norvegicus [28] = species on record: Rattus norvegicus; experiment: Inhibitory concentration required to inhibit cholesterol synthesis in isolated rat Hepatocytes; no inhibition; format: functional; conditions: hepatocyte
Rattus norvegicus [29] = species on record: Rattus norvegicus; experiment: Percent inhibition of cholesterol biosynthesis in rat hepatocytes at a concentration of 210 (micro g/mL); format: functional, Hepatocyte
HepG2 [30] = experiment: Compound is evaluated for the inhibition of cholesterol synthesis in HepG2 cells for an incubation time of 4 (h); format: functional, cell-based; conditions: Homo sapiens
Procedure, shortened: (§2)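 HepG2 cells were grown in RPMI-1640 with 10% FBS. At about 70% confluence they were switched to 7% lipid-depleted serum for 16 h. Compound in DMSO (0.5% v/v final) was added for the stated time. A [2-14C]acetate pulse over the final 60 min measured incorporation into digitonin-precipitable sterols. IC50 came from linear regression of at least four concentrations, each in duplicate.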

HepG2 [31] = experiment: Compound is evaluated for the inhibition of cholesterol synthesis in HepG2 cells for an incubation time of 2 (h); format: functional, cell-based; conditions: Homo sapiens; procedure, shortened: as §2
Gallus gallus [32] = species on record: Gallus gallus; experiment: Compound is evaluated for the effect on lipid metabolism in 6-week-old male chickens at a concentration of 20 ppm in the diet and measured for HDL cholesterol dose 45 p.p.m.); format: functional
HepG2 [33] = experiment: Compound is evaluated for the inhibition of cholesterol synthesis in HepG2 cells for an incubation time of 6 (h); format: functional, cell-based; conditions: Homo sapiens; procedure, shortened: as §2
Gallus gallus [34] = species on record: Gallus gallus; experiment: Compound is evaluated for the effect on lipid metabolism in 6-week-old male chickens at a concentration of 20 ppm in the diet and measured for LDL cholesterol dose 45 p.p.m.); format: functional; procedure, shortened: as §1
Gallus gallus [35] = species on record: Gallus gallus; experiment: picomoles of mevalonic acid synthesized per minute per mg of microsomal […] 45 p.p.m.); format: functional, organism-based
[36] = Rattus norvegicus, Hepatocyte, read-out: IC50

SMILES: CC(C)=CCC/C(C)=C/CC/C(C)=C/CC[C@]1(C)CCc2cc(O)cc(C)c2O1 [DELTA-TOCOTRIENOL]
- Inhibition (Rattus norvegicus [1]): 26%
- Inhibition (Rattus norvegicus [2]): 49% and 33%
- Inhibition (HepG2 [3]): 65%
- IC50 (Rattus norvegicus [4]; [36]): 260 µg/mL (≈ 656 µM)
- IC50 (Rattus norvegicus [4]; hepatocyte): 340 µg/mL (≈ 857 µM)
- Inhibition (Rattus norvegicus [5]): 62% and 63%
- Total cholesterol (Gallus gallus [6]): 141 mg 100ml-1
- HMGR activity (Gallus gallus [7]): 550
- HDL cholesterol (Gallus gallus [8]): 99 mg 100ml-1
- Inhibition (HepG2 [9]): 77%
- LDL cholesterol (Gallus gallus [10]): 41 mg 100ml-1

SMILES: CC(C)=CCC/C(C)=C/CC/C(C)=C/CC[C@]1(C)CCc2c(C)c(O)c(C)c(C)c2O1 [ALPHA-TOCOTRIENOL]
- Inhibition (Rattus norvegicus [11]): 49%
- Inhibition (Rattus norvegicus [1]): 8%
- Inhibition (Rattus norvegicus [2]): 8% and 20%
- Inhibition (Rattus norvegicus [12]): 12% and 33%
- Inhibition (HepG2 [3]): 15%
- IC50 (Rattus norvegicus [4]; [36]): > 1000 µg/mL
- IC50 (Rattus norvegicus [4]; hepatocyte): 1300 µg/mL (≈ 3060 µM)
- Total cholesterol (Gallus gallus [6]): 155 mg 100ml-1
- HMGR activity (Gallus gallus [7]): 670
- HDL cholesterol (Gallus gallus [8]): 102 mg 100ml-1
- Inhibition (HepG2 [9]): 32%
- LDL cholesterol (Gallus gallus [10]): 55 mg 100ml-1
- Inhibition (Rattus norvegicus [13]): 53%

SMILES: COCCOCOc1cc2c(c(C)c1C)OC(C)(CC/C=C/CCC=C(C)C)CC2 (stereo not drawn)
- Inhibition (HepG2 [14]): 19%

SMILES: CC(C)=CCC/C(C)=C/CC/C(C)=C/CC[C@]1(C)CCc2cc(O)c(C)c(C)c2O1 [GAMMA-TOCOTRIENOL]
- HDL cholesterol (Gallus gallus [15]): 94 mg 100ml-1
- LDL cholesterol (Gallus gallus [16]): 35 mg 100ml-1
- Inhibition (Rattus norvegicus [1]): 28%
- Total cholesterol (Gallus gallus [17]): 132 mg 100ml-1
- HMGR activity (Gallus gallus [18]): 561
- Inhibition (Rattus norvegicus [2]): 48% and 34%
- LDL cholesterol (Gallus gallus [19]): 29 mg 100ml-1
- Inhibition (Rattus norvegicus [12]): 61%
- inhibition at 500 µg/mL (Rattus norvegicus [12]; Rattus norvegicus, Hepatocyte): 60%
- Inhibition (HepG2 [3]): 64%
- IC50 (Rattus norvegicus [4]; [36]): 270 µg/mL (≈ 658 µM)
- IC50 (Rattus norvegicus [4]; hepatocyte): 360 µg/mL (≈ 877 µM)
- Inhibition (Rattus norvegicus [20]): 64%
- Total cholesterol (Gallus gallus [6]): 151 mg 100ml-1
- HMGR activity (Gallus gallus [7]): 494
- HMGR activity (Gallus gallus [21]): 546
- HDL cholesterol (Gallus gallus [22]): 95 mg 100ml-1
- Total cholesterol (Gallus gallus [23]): 125 mg 100ml-1
- HDL cholesterol (Gallus gallus [8]): 102 mg 100ml-1
- Total cholesterol (Gallus gallus [24]): 141 mg 100ml-1
- LDL cholesterol (Gallus gallus [25]): 42 mg 100ml-1
- HMGR activity (Gallus gallus [26]): 606
- Inhibition (HepG2 [9]): 78%
- HDL cholesterol (Gallus gallus [27]): 97 mg 100ml-1
- LDL cholesterol (Gallus gallus [10]): 41 mg 100ml-1

SMILES: Cc1c(C)c2c(c(C)c1O)CC[C@@](C)(CCC[C@H](C)CCC[C@H](C)CCCC(C)C)O2 [ALPHA-TOCOPHEROL]
- Inhibition (Rattus norvegicus [11]): 42%
- Inhibition (Rattus norvegicus [2]): 0%
- Inhibition (Rattus norvegicus [12]): 2% and 0%
- Inhibition (Rattus norvegicus [20]): 3%
- IC50 (Rattus norvegicus [28]): Not Active
- Total cholesterol (Gallus gallus [6]): 190 mg 100ml-1
- HMGR activity (Gallus gallus [7]): 1300
- HDL cholesterol (Gallus gallus [8]): 113 mg 100ml-1
- LDL cholesterol (Gallus gallus [10]): 72 mg 100ml-1
- Inhibition (Rattus norvegicus [13]): 49%
- Inhibition (Rattus norvegicus [29]): 0%

SMILES: CC(C)=CCC/C(C)=C/CC/C(C)=C/CCC1(C)CCc2cc(O)c(C)c(C)c2O1 (racemic)
- LDL cholesterol (Gallus gallus [16]): 39 mg 100ml-1
- Total cholesterol (Gallus gallus [17]): 138 mg 100ml-1
- HMGR activity (Gallus gallus [18]): 561
- Inhibition (HepG2 [3]): 62%
- pIC50 (HepG2 [30]): 5.55
- pIC50 (HepG2 [31]): 5.23
- HDL cholesterol (Gallus gallus [22]): 97 mg 100ml-1
- Total cholesterol (Gallus gallus [23]): 132 mg 100ml-1
- HDL cholesterol (Gallus gallus [32]): 96 mg 100ml-1
- Total cholesterol (Gallus gallus [24]): 143 mg 100ml-1
- pIC50 (HepG2 [33]): 5.52
- LDL cholesterol (Gallus gallus [25]): 44 mg 100ml-1
- HMGR activity (Gallus gallus [26]): 603
- LDL cholesterol (Gallus gallus [34]): 32 mg 100ml-1
- Inhibition (HepG2 [9]): 71%
- HMGR activity (Gallus gallus [35]): 551
- HDL cholesterol (Gallus gallus [27]): 97 mg 100ml-1
